According to ChEMBL document CHEMBL1124924, “Aromatic thiazole derivatives: structurally novel and selective serotonin-3 receptor antagonists” (J Med Chem, 1990):
pKi: −log10 of the molar value.

Tests used:
Rattus norvegicus [1] = experiment: (§1) Percent inhibition of serotonin-induced B-J reflex (Bezold-Jarisch reflex)in the right femoral vein of rat at a dose of 2 ug/kg; assay type: functional
In short: (§2)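 Rats given test compound and serotonin intravenously through a cannula in the right femoral vein. Von Bezold-Jarisch reflex read as blockade of serotonin-induced bradycardia. Otherwise run by a previously published procedure.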

Rattus norvegicus [2] = experiment: Percent response to 100 ug/kg serotonin was determined as blockade of serotonin-induced bradycardia in anesthetized rat; assay type: functional
In short: (§3)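 Rat von Bezold–Jarisch reflex, read as blockade of serotonin-induced bradycardia. Test compound and serotonin were both given iv through a cannula in the right femoral vein.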

[3] = target: T1, Serotonin 3 (5-HT3) receptor (Rattus norvegicus, UniProt P35563+Q9JJ16); experiment: In vitro displacement of [3H]ICS-205-930 from 5-hydroxytryptamine 3 receptor in cultured NG-108-15 […] cells
T1 sequence (P35563 whole entry): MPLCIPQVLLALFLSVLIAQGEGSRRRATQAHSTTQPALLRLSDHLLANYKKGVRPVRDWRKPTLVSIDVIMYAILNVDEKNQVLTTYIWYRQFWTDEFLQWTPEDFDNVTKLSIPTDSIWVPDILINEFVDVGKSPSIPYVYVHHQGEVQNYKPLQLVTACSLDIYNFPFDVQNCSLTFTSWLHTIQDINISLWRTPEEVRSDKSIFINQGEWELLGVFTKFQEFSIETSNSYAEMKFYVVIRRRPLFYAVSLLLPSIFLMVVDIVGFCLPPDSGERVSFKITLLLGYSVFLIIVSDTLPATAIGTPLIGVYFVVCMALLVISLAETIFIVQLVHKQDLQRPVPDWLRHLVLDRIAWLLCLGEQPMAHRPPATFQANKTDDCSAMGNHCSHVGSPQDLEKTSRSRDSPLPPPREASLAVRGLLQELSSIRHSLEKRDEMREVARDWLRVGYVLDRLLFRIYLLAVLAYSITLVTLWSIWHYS
T1 sequence (Q9JJ16 whole entry): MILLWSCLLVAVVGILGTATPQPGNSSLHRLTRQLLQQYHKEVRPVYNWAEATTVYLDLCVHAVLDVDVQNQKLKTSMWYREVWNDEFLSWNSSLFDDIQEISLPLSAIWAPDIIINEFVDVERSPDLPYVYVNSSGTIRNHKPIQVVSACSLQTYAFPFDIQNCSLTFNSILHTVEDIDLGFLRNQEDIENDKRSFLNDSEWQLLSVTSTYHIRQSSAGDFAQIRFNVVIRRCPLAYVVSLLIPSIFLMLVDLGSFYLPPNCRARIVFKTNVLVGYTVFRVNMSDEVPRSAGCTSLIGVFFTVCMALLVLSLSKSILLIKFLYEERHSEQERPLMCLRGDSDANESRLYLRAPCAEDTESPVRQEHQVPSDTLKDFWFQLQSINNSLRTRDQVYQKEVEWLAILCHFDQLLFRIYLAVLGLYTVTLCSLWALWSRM

Rattus norvegicus [4] = experiment: Percent inhibition of serotonin-induced B-J reflex (Bezold-Jarisch reflex)in the right femoral vein of rat at a dose of 1 mg/kg po; assay type: functional
Rattus norvegicus [5] = experiment: Percent inhibition of serotonin-induced B-J reflex (Bezold-Jarisch reflex)in the right femoral vein of rat at a dose of 20 ug/kg; assay type: functional; in short: as §3
Rattus norvegicus [6] = experiment: as §1; assay type: functional; in short: as §3; remark: listed apart in the source
Rattus norvegicus [7] = experiment: Percent inhibition of serotonin-induced B-J reflex (Bezold-Jarisch reflex)in the right femoral vein of rat at a dose of 10 ug/kg; assay type: functional; in short: as §2
Rattus norvegicus [8] = experiment: Percent inhibition of serotonin-induced B-J reflex (Bezold-Jarisch reflex)in the right femoral vein of rat at a dose of 50 ug/kg; assay type: functional; in short: as §2
Rattus norvegicus [9] = experiment: (§4) Percent inhibition of serotonin-induced B-J reflex (Bezold-Jarisch reflex)in the right femoral vein of rat at a dose of 100 ug/kg; assay type: functional; in short: as §3
Rattus norvegicus [10] = experiment: as §4; assay type: functional; in short: as §2; remark: listed apart in the source

Compound	inhibition in vivo at 0.002 mg/kg (Rattus norvegicus [1]) [%]	Response (Rattus norvegicus [2]) [%]	pKi [3]	inhibition in vivo at 0.02 mg/kg (Rattus norvegicus [5]) [%]	also measured
c1ccc(-c2csc(Cc3c[nH]cn3)n2)cc1	41	80	9.00	–	–
Cc1[nH]cnc1Cc1nc(-c2ccccc2)cs1	11	0	8.82	86	inhibition in vivo at 1 mg/kg (Rattus norvegicus [4]): 67%
Cc1nccn1CC1CCc2c(c3ccccc3n2C)C1=O (centres undefined) [ONDANSETRON]	–	0	–	90	inhibition in vivo at 0.002 mg/kg (Rattus norvegicus [6]): 43%
Cc1[nH]c2ccc(O)cc2c1CCN	–	41	5.91	–	inhibition in vivo at 0.01 mg/kg (Rattus norvegicus [7]): 23%; inhibition in vivo at 0.05 mg/kg (Rattus norvegicus [8]): 66%
CN1[C@@H]2CC[C@H]1C[C@@H](OC(=O)c1c[nH]c3ccccc13)C2 [TROPISETRON]	76	0	–	–	–
Cc1nc(Cc2nc(-c3ccccc3)cs2)c[nH]1	–	0	6.65	–	inhibition in vivo at 0.1 mg/kg (Rattus norvegicus [9]): 7%
Cc1[nH]cnc1Cc1nc(-c2c[nH]c3ccccc23)cs1	–	0	7.98	–	inhibition in vivo at 0.1 mg/kg (Rattus norvegicus [10]): 45%
c1ccc2c(-c3csc(Cc4c[nH]cn4)n3)c[nH]c2c1	–	14	7.85	–	inhibition in vivo at 0.1 mg/kg (Rattus norvegicus [10]): 63%
N=C(N)NCc1nc(-c2c[nH]c3ccccc23)cs1	–	60	8.48	82	inhibition in vivo at 1 mg/kg (Rattus norvegicus [4]): 0%; inhibition in vivo at 0.002 mg/kg (Rattus norvegicus [6]): 51%
Cc1nccn1Cc1nc(-c2c[nH]c3ccccc23)cs1	–	0	< 6.00	–	inhibition in vivo at 0.1 mg/kg (Rattus norvegicus [9]): 7%
